Data on 23 molecules can be found in ChEMBL document CHEMBL3046655, “Schiff bases as potential fungicides and nitrification inhibitors” (2009).

Converted amounts (≈) assume the structure as drawn. The source made the active and inactive calls. No cut-off for these calls is given here.

One experiment has as its system Athelia rolfsii. Briefly: Fungicidal activity against Athelia rolfsii assessed as fungal growth inhibition at 28 degC by poisoned food technique. The note with it: Agroathelia rolfsii; for EC50: read-out: ED50 (the source's name). It counts as functional. In a few lines: (§1)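 Poisoned-food assay on PDA. A 5 mm plug from the growing edge of a 2-week colony was placed centrally. Plates were held at 28 °C until control growth was nearly complete. Colony diameter was measured; n=4. Inhibition = (C−T)×100/C, Abbott-corrected; ED50 by probit.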

A further experiment deals with Macrophomina phaseolina. Briefly: Fungicidal activity against Rhizoctonia bataticola assessed as fungal growth inhibition at 28 degC by poisoned food technique. Particulars: for EC50: read-out: ED50 (the source's name). The class given is functional. The method in brief: as §1

As to `Fc1ccc(/N=C/c2c(Cl)cccc2Cl)cc1`, the figures for the EC50 in the experiment with Athelia rolfsii and in the experiment with Macrophomina phaseolina were 108 µg/mL (≈ 403 µM) and 123 µg/mL (≈ 459 µM), respectively.

With `O=[N+]([O-])c1cccc(/C=N/c2ccccc2F)c1`, the EC50 is 160 µg/mL (≈ 656 µM) in the experiment with Athelia rolfsii and 113 µg/mL (≈ 462 µM) in the experiment with Macrophomina phaseolina.

Turning to `O=[N+]([O-])c1cccc(/C=N/C2CCCCC2/N=C/c2cccc([N+](=O)[O-])c2)c1` (stereo unspecified), the ED50 entry with Athelia rolfsii and in the experiment with Macrophomina phaseolina was “inactive” throughout.

As for `Fc1cccc(/N=C/c2c(Cl)cccc2Cl)c1`, the EC50 in the experiment with Athelia rolfsii turned out to be 87 µg/mL (≈ 324 µM); in the experiment with Macrophomina phaseolina, 54 µg/mL (≈ 201 µM).

In the case of `O=[N+]([O-])c1cccc(/C=N/c2cccc(F)c2)c1`, the EC50 in the experiment on Athelia rolfsii worked out at 175 µg/mL (≈ 718 µM); in the experiment on Macrophomina phaseolina, 180 µg/mL (≈ 737 µM).

Take `O=[N+]([O-])c1cccc(/C=N/CCC/N=C/c2cccc([N+](=O)[O-])c2)c1`: the ED50 result with Athelia rolfsii and in the experiment with Macrophomina phaseolina was “inactive” in each case.

Consider `Clc1ccc(/C=N/c2ccco2)c(Cl)c1`, for which the EC50 was found to be 35.2 µg/mL (≈ 147 µM) in the experiment on Athelia rolfsii and 23.1 µg/mL (≈ 96.4 µM) in the experiment with Macrophomina phaseolina.

As for `CCCCC(O)(Cn1cncn1)c1ccc(Cl)cc1Cl` (stereo unspecified) [HEXACONAZOLE], the values for the EC50 with Athelia rolfsii and in the experiment with Macrophomina phaseolina were 2.3 µg/mL (≈ 7.32 µM) and 1.7 µg/mL (≈ 5.41 µM), respectively.

Turning to `Fc1ccccc1/N=C/c1ccc(Cl)cc1Cl`, the results for the EC50 with Athelia rolfsii and in the experiment on Macrophomina phaseolina were 63.4 µg/mL (≈ 237 µM) and 15.6 µg/mL (≈ 58 µM), respectively.

On to `Clc1cccc(Cl)c1/C=N/c1ccco1`, for which the EC50 stood at 78.3 µg/mL (≈ 326 µM) in the experiment with Athelia rolfsii and 45.7 µg/mL (≈ 190 µM) with Macrophomina phaseolina.

For `Clc1ccc(/C=N/c2cc(Cl)c(Cl)cc2Cl)c(Cl)c1`, the values for the EC50 in the experiment on Athelia rolfsii and in the experiment on Macrophomina phaseolina were 24.4 µg/mL (≈ 68.9 µM) and 3.05 µg/mL (≈ 8.63 µM), respectively.

On to `O=[N+]([O-])c1cccc(/C=N/CCCC/N=C/c2cccc([N+](=O)[O-])c2)c1`, for which the ED50 entry in the experiment with Athelia rolfsii and in the experiment with Macrophomina phaseolina was “inactive” throughout.

For the molecule `O=[N+]([O-])c1cccc(/C=N/c2cc(Cl)c(Cl)cc2Cl)c1`, the EC50 in the experiment on Athelia rolfsii was 21.7 µg/mL (≈ 65.9 µM); in the experiment on Macrophomina phaseolina it was 6.17 µg/mL (≈ 18.7 µM).

Consider `Fc1ccccc1/N=C/c1c(Cl)cccc1Cl`, for which the EC50 with Athelia rolfsii was 45.6 µg/mL (≈ 170 µM); with Macrophomina phaseolina it was 45 µg/mL (≈ 168 µM).

With `Clc1cccc(Cl)c1/C=N/C1CCCCC1/N=C/c1c(Cl)cccc1Cl` (stereo unspecified), the EC50 is 39.5 µg/mL (≈ 92.3 µM) in the experiment on Athelia rolfsii and 124 µg/mL (≈ 290 µM) in the experiment on Macrophomina phaseolina.

For the molecule `Clc1ccc(/C=N/C2CCCCC2/N=C/c2ccc(Cl)cc2Cl)c(Cl)c1` (stereo unspecified), the EC50 was 34.2 µg/mL (≈ 79.9 µM) in the experiment with Athelia rolfsii and 18.3 µg/mL (≈ 42.7 µM) with Macrophomina phaseolina.

On to `O=[N+]([O-])c1cccc(/C=N/c2ccc(F)cc2)c1`, for which the results for the EC50 with Athelia rolfsii and in the experiment with Macrophomina phaseolina were 164 µg/mL (≈ 672 µM) and 190 µg/mL (≈ 779 µM), respectively.

In the case of `Clc1cccc(Cl)c1/C=N/CCCC/N=C/c1c(Cl)cccc1Cl`, the EC50 turned out to be 22.1 µg/mL (≈ 54.8 µM) in the experiment on Athelia rolfsii and 12.4 µg/mL (≈ 30.9 µM) in the experiment on Macrophomina phaseolina.

On to `Fc1cccc(/N=C/c2ccc(Cl)cc2Cl)c1`, for which the EC50 was determined as 548 µg/mL (≈ 2040 µM) in the experiment with Athelia rolfsii and 600 µg/mL (≈ 2240 µM) in the experiment on Macrophomina phaseolina.

On to `O=[N+]([O-])c1cccc(/C=N/c2ccco2)c1`, for which the values for the EC50 with Athelia rolfsii and with Macrophomina phaseolina were 201 µg/mL (≈ 930 µM) and 17.1 µg/mL (≈ 79.2 µM), respectively.

Take `Clc1ccc(/C=N/CCCC/N=C/c2ccc(Cl)cc2Cl)c(Cl)c1`: the EC50 was found to be 179 µg/mL (≈ 444 µM) in the experiment on Athelia rolfsii and 100 µg/mL (≈ 249 µM) in the experiment on Macrophomina phaseolina.

Consider `Clc1ccc(/C=N/CCC/N=C/c2ccc(Cl)cc2Cl)c(Cl)c1`, for which the values for the EC50 with Athelia rolfsii and with Macrophomina phaseolina were 27.1 µg/mL (≈ 69.9 µM) and 17.8 µg/mL (≈ 45.7 µM), respectively.

Regarding `Fc1ccc(/N=C/c2ccc(Cl)cc2Cl)cc1`, the EC50 in the experiment on Athelia rolfsii is 37.4 µg/mL (≈ 140 µM); with Macrophomina phaseolina, 21.8 µg/mL (≈ 81.4 µM).
